The target in experiment [1] is Nucleic Acid. Description: Displacement of methyl green from DNA after 24 hrs by microtiter assay. The class given is nucleic-acid assay. The procedure, abridged:
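Complex: DNA–methyl green reagent (20 mg/100 ml) in 0.05 M Tris-HCl pH 7.5 with 7.5 mM MgSO4, stirred 24 h at 37°. Samples dried from EtOH in wells, then complex added. A630 read at once and after 24 h dark at ambient temperature. Final corrected for initial, normalized to untreated complex. IC50 for 50% decrease by linear regression on semi-log plot; n = 3 to 5.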

The test system of experiment [2] is Calf thymus DNA. Description: Displacement of ethidium bromide from calf thymus type 1 DNA after 4 hrs by microtiter assay.

Values after ≈ are worked out from the molar mass of the structure shown.

Regarding `CCOc1ccc(-c2nc3cc(-c4nc5cc(N6CCN(C)CC6)ccc5[nH]4)ccc3[nH]2)cc1`, the IC50 in experiment [1] was determined as 37 µg/mL (≈ 81.8 µM); in experiment [2], 33 µg/mL (≈ 72.9 µM).
In the same order, the values of `COc1c(O)c2c(c3cc(C(=O)N4CCc5c4c(O)c(OC)c4[nH]c(C(=O)N6C[C@H]7C[C@@]78C6=CC(=O)c6[nH]cc(C)c68)cc54)[nH]c13)CCN2C(N)=O` [(+)-CC-1065] are 62 µg/mL (≈ 88.1 µM) and 26 µg/mL (≈ 36.9 µM).
In the same order, the values of `COC(=O)C(O)(c1cc2c(c3oc([C@]4(C)C[C@@H]4C)cc(=O)c13)C(=O)c1c(ccc([C@H]3C[C@](C)(N(C)C)[C@H](O[C@@H]4C[C@H](OC)[C@H](O)[C@@H](C)O4)[C@H](C)O3)c1O)C2=O)[C@H]1O[C@H](C)[C@@H](O)[C@@H](OC)[C@@H]1O` (some centres not stated) [ALTROMYCIN B] are 67 µg/mL (≈ 72.5 µM) and 44 µg/mL (≈ 47.6 µM).
Turning to `COc1cc2c(oc(=O)c3cc(C)cc(OC)c32)c2c([C@@H]3O[C@H](C)[C@H](O)[C@@](C)(O)[C@H]3O)ccc(O)c12` [CHRYSOMYCIN B], the IC50 in experiment [1] is 20 µg/mL (≈ 40.3 µM).
Consider `COc1cccc2c1C(=O)c1c(O)c3c(c(O)c1C2=O)C[C@@](O)(C(C)=O)C[C@@H]3O[C@H]1C[C@H](N)[C@H](O)[C@H](C)O1` [DAUNORUBICIN], for which the figures for the IC50 in experiment [1] and in experiment [2] were 30 µg/mL (≈ 56.9 µM) and 2 µg/mL (≈ 3.79 µM), respectively.
`N=C(N)c1ccc(/N=N/Nc2ccc(C(=N)N)cc2)cc1` [DIMINAZENE]: the values for the IC50 in experiment [1] and in experiment [2] were 67 µg/mL (≈ 238 µM) and 59 µg/mL (≈ 210 µM), respectively.
Take `C/C=C\C1OC1(C)c1cc(=O)c2c(C)cc3c(c2o1)C(=O)c1c(O)c([C@H]2C[C@](C)(N(C)C)[C@@H](OC(C)=O)[C@@H](C)O2)cc([C@@H]2C[C@H](N(C)C)[C@@H](O)[C@@H](C)O2)c1C3=O` (some centres not stated) [PLURAMYCIN]: the results for the 50% inhibitory concentration (IC50) in experiment [1] and in experiment [2] were 51 µg/mL (≈ 66 µM) and 3.6 µg/mL (≈ 4.66 µM), respectively.
In the same order, the values of `C/C=C\C1OC1(C)c1cc(=O)c2c(C)cc3c(c2o1)C(=O)c1c(O)c([C@H]2C[C@@](C)(N(C)C)[C@H](O)[C@H](C)O2)cc([C@@H]2C[C@H](N(C)C)[C@@H](O)[C@@H](C)O2)c1C3=O` (some centres not stated) [RUBIFLAVIN] are 17 µg/mL (≈ 23.3 µM) and 13 µg/mL (≈ 17.8 µM).
As to `Cn1cc(NC(=O)c2cc(NC(=O)c3cc(NC=O)cn3C)cn2C)cc1C(=O)NCCC(=N)N` [STALLIMYCIN], the IC50 in experiment [1] was found to be 18 µg/mL (≈ 37.4 µM); in experiment [2] it was 4.3 µg/mL (≈ 8.93 µM).

Usually IC50 stands for the point on the concentration scale where inhibition reaches its midpoint.

The record behind these values is ChEMBL document CHEMBL1150052, “A colorimetric microassay for the detection of agents that interact with DNA” (J Nat Prod, 1992).
